# Rows were chosen to be rich in hits. Some 1.3% of all compounds tested hit in one or more screens of this group.
# LANA DNA inh: inhibitors of KSHV C-LANA binding to DNA, primary screen, biochemical, fluorescence polarization, FAM-LBS DNA, MBP-C-LANA, single point. Kaposi's sarcoma herpesvirus LANA C-terminal domain (residues 932-1162) DNA binding. inhibition, % at 9 µM. 340,000 compounds, 0.078% hits;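 active means highest replicate inhibition at or above 60% at 9 µM, even if other replicates fall short; inactive means all replicates below 60% inhibition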
# EBV gp42 inh: Epstein-Barr virus gp42 inhibitors, primary screen, biochemical, uHTS, fluorescence polarization; Fluorescence polarization binding assay, mP read-out; inhibition, % (tested at 21.74 µM); 220,000 compounds, 0.42% hits; in the data active means inhibition above about 50%
# MEX-5 binding: MEX-5 zinc finger RNA-binding disruptors – biochemical, C. elegans, fluorescence polarization, MLPCN library, primary screen; Zinc finger protein mex-5 (Caenorhabditis elegans), Q9XUB2; MEX-5/FITC-TCR2 RNA binding; active compounds read low; activity score (negative = inhibition of binding), % at 10 µM; 300,000 compounds, 0.38% hits;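 active means inhibition past about -25% in most replicates, and total fluorescence under double the plate's negative control median, limit read from the data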
# Target sequence (Q9XUB2 whole entry, looked up): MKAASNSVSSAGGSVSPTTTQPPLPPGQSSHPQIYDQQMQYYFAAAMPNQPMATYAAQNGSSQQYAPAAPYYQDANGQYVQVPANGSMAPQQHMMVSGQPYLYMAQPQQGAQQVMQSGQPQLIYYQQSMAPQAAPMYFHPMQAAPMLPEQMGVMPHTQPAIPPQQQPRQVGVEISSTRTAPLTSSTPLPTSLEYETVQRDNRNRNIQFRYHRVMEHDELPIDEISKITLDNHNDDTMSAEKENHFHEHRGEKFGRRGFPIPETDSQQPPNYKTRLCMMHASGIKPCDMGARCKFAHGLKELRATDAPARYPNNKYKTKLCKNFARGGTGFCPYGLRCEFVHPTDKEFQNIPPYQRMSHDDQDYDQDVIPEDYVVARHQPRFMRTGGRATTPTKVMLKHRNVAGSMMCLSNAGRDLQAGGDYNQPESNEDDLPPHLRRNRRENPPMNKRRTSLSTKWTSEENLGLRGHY
# Keap1 Nrf2 FP: Keap1-Nrf2 protein-protein interaction inhibitors, primary screen, biochemical, fluorescence polarization, single point. Keap1 Kelch-Nrf2 peptide fluorescence polarization, 1536-well. 340,000 compounds, 0.15% hits. Kelch-like ECH-associated protein 1 (Homo sapiens), Q14145. inhibition, % at 9.4 µM. AID 504523, 2011; in the data active means inhibition above about 12%;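 further: human Keap1 Kelch domain with fluorescein labeled Nrf2 9mer peptide probe; higher means more block of Keap1 binding to Nrf2 peptide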
# GRK2 aptamer HTS: compounds blocking aptamer binding on GRK2 – biochemical, human GRK2, bead flow cytometry, HTS, primary screen; 330,000 compounds, 0.59% hits; FAM-aptamer displacement from GRK2; Beta-adrenergic receptor kinase 1 (Homo sapiens), P25098; inhibition of aptamer binding, % at 10 µM;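 active means inhibition of aptamer binding above 40%, roughly 3 SD of noise, on plates passing a quality check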;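 further: median bead fluorescence of bound FAM aptamer so fluorescent compounds give negative values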
# T cell HTS: modulators of CD8 T cell-vesicle binding, primary screen, mouse 2C CD8+ T cells, flow cytometry; response (vesicle binding), % at 7 µM; 330,000 compounds, 0.068% hits; 2C CD8+ T cell-vesicle binding; active compounds read low;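 active means response, share of CD8 T cells binding vesicles, and their 90th percentile fluorescence all below set limits, cut at about 80% in these data, passing the limit was not always enough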;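 further: values below 100% mean blocked vesicle binding to the CD8+ T cells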
#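 Assay system: 2C TCR transgenic mouse naive CD8+ T cells, MACS-purified | Read-out: CD8+ gate FL2 mean fluorescence as % of same-row positive control | Signal: High-throughput flow cytometry with anti-B7-1 and anti-CD8 staining | Timing: Binding step 1.5 h, 37 °C, antibody labelling 20 min, ice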
# GRK2 inh confirm: GRK2 aptamer-displacing inhibitors, retest, confirmation, biochemical, cherry pick 1, bead flow cytometry; shares compounds with GRK2 aptamer HTS; bead-bound GRK2, FAM-aptamer displacement; aptamer displacement, % at 10 µM; 2,000 compounds, 4% hits;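 active means aptamer displacement above 40%, near three times the noise of non-fluorescent compounds, on plates passing quality checks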;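 further: negative values mostly reflect intrinsic compound fluorescence rather than true enhancement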
# FAM quench CP1: aptamer fluorescence quenching in GRK2 counter-screen. shares compounds with GRK2 aptamer HTS. Carboxyfluorescein RNA aptamer on beads, flow cytometry quenching; active compounds read low. fluorescence response (% of DMSO), % at 10 µM. 2,000 tested, under 10 active. AID 504580;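 active means compounds that quench the bead-bound fluorescent RNA probe, cutting fluorescence to under half of the solvent control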;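 further: counterscreen run without GRK2 so only probe quenching by compound is measured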
# GRK2 CP2: GRK2 aptamer-displacing inhibitors, hit retest, confirmation, biochemical, cherry pick 2, bead flow cytometry. shares compounds with GRK2 aptamer HTS. bead-bound GRK2, FAM-aptamer displacement. inhibition of aptamer binding, % at 10 µM. 360 tested, under 10 active;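 active means inhibition of aptamer binding above 40%, about triple the noise seen with nonglowing compounds, on plates passing quality control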;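 further: negative values mostly come from compounds that fluoresce themselves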
# FAM quench SP: quenches fluorescent RNA aptamer, GRK2 hit artifact; shares compounds with GRK2 aptamer HTS; carboxyfluorescein RNA aptamer beads, flow cytometry quenching; active compounds read low; 360 tested, under 10 active; fluorescence response vs DMSO, % at 10 µM;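 active means response vs DMSO under 50%, meaning signal dropped by over half, treated as fluorescence quencher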;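 further: labelled aptamer on streptavidin beads without GRK2 as a quench counter-screen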
# Hits are given with their value; . = inactive; / = no result shown.
SMILES,LANA DNA inh,EBV gp42 inh,MEX-5 binding,Keap1 Nrf2 FP,GRK2 aptamer HTS,T cell HTS,GRK2 inh confirm,FAM quench CP1,others
O=C(COc1ccc(Cl)cc1)OCc1ccc(Cl)cc1,.,/,/,.,/,/,/,/,
O=C(CCCNC(=O)c1ccc(Cl)cc1)Nc1ncccc1O,.,/,.,.,.,.,/,/,
O=C(CCc1ccccc1)Nc1cc2c(cc1C(=O)O)OCCCO2,.,/,/,.,.,.,/,/,
Cc1cc(C)n2nc(C(=O)N3CCCC(Nc4ccc(F)c(F)c4)C3)cc2n1 (stereo unspecified),.,/,.,.,85.0,.,/,/,GRK2 CP2=.;FAM quench SP=.
CCc1ccc(NC(=O)CSc2nc3ccccc3nc2N2CCCCC2)cc1,.,/,.,.,69,.,.,.,
Cc1nnc(C)c2c(C)n(-c3ccccc3)c(C)c12,.,/,.,.,/,/,/,/,
CCN(CC)S(=O)(=O)c1ccc(N2CCOCC2)c(NC(=O)COc2ccccc2C)c1,.,/,/,.,74.0,.,.,.,
O=C(NN1C(=O)/C(=C/C=C/c2ccco2)SC1=S)c1ccncc1,/,.,.,/,79,.,.,.,
Cc1nc(C(=O)NCc2ccccc2)sc1C1(C)CC(c2ccccc2)=NO1 (stereo unspecified),.,.,.,.,.,.,.,.,
CC(C)(C)c1ccc(C(=O)N/N=C2\C3CN4CCN(C3)CC2(c2ccccc2)C4)cc1,.,.,.,.,.,.,/,/,
Cc1ccc(CN2CCNC(=O)C2CC(=O)O)cc1 (stereo unspecified),.,.,.,.,.,.,/,/,
O=S1(=O)c2ccccc2N=NN1Cc1ccc(Cl)cc1,.,.,.,.,.,.,/,/,
O=C(COc1cccc(C(F)(F)F)c1)NNC(=O)Cc1ccc(S(=O)(=O)N2CCOCC2)s1,.,/,/,.,.,.,/,/,
O=C(Cn1cnc(S(=O)(=O)N2CCCC2)c1)Nc1ccccc1,.,/,.,.,.,.,/,/,
COc1cccc(C2(O)CCN(C(=O)C(C)C)CC2)c1,.,.,.,.,55,.,.,.,
COC(=O)CCC(=O)OC1(C)C(=O)C2=COC(c3ccc(OC)cc3)=CC2=C(Br)C1=O (stereo unspecified),/,.,.,/,.,.,/,/,
Nc1nc(NCCO)nc(NCc2ccccc2)c1[N+](=O)[O-],.,/,.,.,97,.,.,.,
CCn1cc(Cl)c(C(=O)NNC(=O)CCn2cc([N+](=O)[O-])cn2)n1,.,.,.,.,63.0,.,/,/,GRK2 CP2=.;FAM quench SP=.
Cc1c(C(=O)O)nn(-c2cccc(C(F)(F)F)c2)c(=O)c1C#N,.,/,.,.,.,.,/,/,
CN(CC(=O)Nc1ccc(N2CCOCC2)cc1)C(=O)CCc1ccccc1Cl,.,/,.,.,.,.,.,.,
CCOC(=O)C1CCN(C(=O)c2ccccc2Oc2ccccc2)CC1,.,.,.,.,.,.,/,/,

# Screening results as filed in PubChem BioAssay.
